How the values were obtained:
Homo sapiens [1] = experiment: Toxicity in healthy human assessed as occurrence of adverse event at 80 mg, po administered daily for 3 days as four 20-mg immediate-release tablets during 10 hrs overnight fasting state; type: organism-based; conditions: in vivo
Outline: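 3-day daily oral tablet dosing in healthy Caucasian men (8 active, 4 placebo per dose). Adverse events were collected by open questioning and spontaneous report. Severity was graded mild (daily activities unaffected), moderate (some interference) or severe (activities not completed).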

Homo sapiens [2] = experiment: Toxicity in healthy human assessed as occurrence of clinically relevant changes in vital signs at 10 to 80 mg, po administered as single ascending doses during 10 hrs overnight fasting state; type: organism-based; conditions: in vivo
Outline: (§1)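 Healthy Caucasian men received single ascending doses (10–40 mg solution, 80 mg tablets) or 3-day daily tablet courses, all fasting, with randomized placebo controls. Supine blood pressure, heart rate and resting 12-lead ECG were recorded before and after dosing.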

Homo sapiens [3] = experiment: Toxicity in healthy human assessed as occurrence of changes in electrocardiogram parameters at 10 to 80 mg, po administered as single ascending doses during 10 hrs overnight fasting state; type: organism-based; conditions: in vivo; outline: as §1
Homo sapiens [4] = experiment: Toxicity in healthy human assessed as occurrence of changes in electrocardiogram parameters at 40 mg, po administered daily for 3 days as two 20-mg immediate-release tablets during 10 hrs overnight fasting state; type: organism-based; conditions: in vivo; outline: as §1
Homo sapiens [5] = experiment: Toxicity in healthy human assessed as increase in alanine aminotransferase level at 80 mg, po administered daily for 3 days as four 20-mg immediate-release tablets during 10 hrs overnight fasting state measured after 24 hrs last post treatment; type: organism-based; conditions: in vivo
Homo sapiens [6] = experiment: Toxicity in healthy human assessed as decrease in glutamate dehydrogenase level at 80 mg, po administered daily for 3 days as four 20-mg immediate-release tablets during 10 hrs overnight fasting state measured after 2 days last post treatment; type: organism-based; conditions: in vivo, 48 h
[7] = Half life in healthy human plasma at 10 mg, po administered as single ascending doses as solution during 10 hrs overnight fasting state; type: ADME, organism-based
Outline: (§2)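 Healthy Caucasian male volunteers, single oral dose with 240 ml water after a 10-h overnight fast. Heparinised venous blood was drawn predose and at 0.25–14 h. Plasma was stored frozen. Parent drug and metabolites M1–M3 were measured by LC/MS-MS (MRM, deuterated internal standard). Noncompartmental analysis gave Cmax observed, t1/2 = 0.693/kel (terminal regression) and MRT = AUMC/AUC. Values are geometric means.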

[8] = Mean residence time in healthy human at 10 mg, po administered as single ascending doses as solution during 10 hrs overnight fasting state; type: ADME, organism-based; conditions: in vivo; outline: as §2
[9] = Tmax in healthy human plasma at 20 mg, po administered as single ascending doses as solution during 10 hrs overnight fasting state; type: ADME, organism-based
Outline: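 Healthy Caucasian male volunteers, randomized within each dose group against placebo, given a single oral solution with 240 ml water after a 10-h overnight fast. Plasma sampled predose and at 0.25–14 h, quantified by LC/MS-MS (MRM, deuterated internal standard). Tmax read directly from individual noncompartmental concentration–time data.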

[10] = Mean residence time in healthy human at 20 mg, po administered as single ascending doses as solution during 10 hrs overnight fasting state; type: ADME, organism-based; conditions: in vivo; outline: as §2
[11] = Half life in healthy human plasma at 30 mg, po administered as single ascending doses as solution during 10 hrs overnight fasting state; type: ADME, organism-based; outline: as §2
[12] = Half life in healthy human plasma at 40 mg, po administered as single ascending doses as solution during 10 hrs overnight fasting state; type: ADME, organism-based; outline: as §2
[13] = Apparent oral clearance in healthy human at 40 mg, po administered as single ascending doses as solution during 10 hrs overnight fasting state; type: ADME, organism-based; conditions: in vivo
Outline: (§3)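 Single ascending oral doses in healthy Caucasian men, given fasted (10-h overnight) with 240 ml water: 10, 20, 30 or 40 mg as oral solution, or 80 mg as IR tablets. Parent plasma levels by LC/MS-MS over 0.25–14 h. Noncompartmental analysis: kel by terminal-phase least-squares regression, AUC extrapolated to infinity, CL/F = dose/AUC, V/F = CL/F÷kel.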

[14] = Half life in healthy human plasma at 80 mg, po administered as single immediate release tablets during 10 hrs overnight fasting state; type: ADME, organism-based; outline: as §2
[15] = Apparent oral clearance in healthy human at 80 mg, po administered as single immediate release tablets during 10 hrs overnight fasting state; type: ADME, organism-based; conditions: in vivo; outline: as §3
[16] = Cmax in healthy human plasma at 40 mg, po administered as two 20 mg immediate release tablets daily for 3 days during 10 hrs overnight fasting state measured after 1 day; type: ADME, organism-based; design: dose 40 mg, route oral
Outline: (§4)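 Healthy Caucasian males took tablets once daily for 3 days with 240 ml water after a 10-h fast. Heparinised blood was drawn predose and at 0.25–14 h after the first and last doses. Plasma parent drug and metabolites M1–M3 were measured by LC/MS-MS (MRM, deuterated internal standard). Noncompartmental analysis gave Cmax observed, t1/2 = 0.693/kel and MRT = AUMC/AUC. Values are geometric means.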

[17] = AUC in healthy human plasma at 40 mg, po administered as two 20 mg immediate release tablets daily for 3 days during 10 hrs overnight fasting state measured after 3 day; type: ADME, organism-based; design: dose 40 mg, time < 10 hr, route oral
Outline: (§5)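 Healthy Caucasian males took 40 mg (2×20-mg IR tablets) or 80 mg (4 tablets) orally daily for 3 days after a 10-h fast. Plasma parent drug was measured by LC/MS-MS from predose to 14 h after the first and third doses. Noncompartmental analysis: AUC by log-linear trapezoid extrapolated via kel, CL/F = dose/AUC, V/F = CL/F÷kel, geometric means.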

[18] = Apparent volume of distribution with respect to the bioavailability in healthy human at 40 mg, po administered as two 20 mg immediate release tablets daily for 3 days during 10 hrs overnight fasting state measured after 3 day; type: ADME, organism-based; conditions: in vivo, read-out: Vc/F; outline: as §5
Plasma [19] = experiment: (§6) Ratio of Cmax in healthy human plasma at 40 mg, po administered as two 20 mg immediate release tablets daily for 3 days during 10 hrs overnight fasting state measured after 1 day to Cmax in healthy human plasma at 40 mg, po administered as two 20 mg immediate release tablets daily for 3 days during 10 hrs overnight fasting state measured after 3 day; type: ADME, organism-based; conditions: in vivo
Outline: (§7)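 Healthy Caucasian men took tablets daily for 3 days with 240 ml water after 10-h fast. Plasma sampled 0.25–14 h after first and last doses, artemisone measured by LC/MS-MS. Accumulation ratio is Cmax or AUC0-∞ after last dose divided by that after first dose. Noncompartmental analysis, geometric means with 95% CI.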

Plasma [20] = experiment: as §6, with “Ratio of AUC (0 to infinity)” for “Cmax”; type: ADME, organism-based; conditions: in vivo; outline: as §7
[21] = Half life in healthy human plasma at 80 mg, po administered as four 20 mg immediate release tablets daily for 3 days during 10 hrs overnight fasting state measured after 1 day; type: ADME, organism-based; outline: as §4
[22] = Half life in healthy human plasma at 80 mg, po administered as four 20 mg immediate release tablets daily for 3 days during 10 hrs overnight fasting state measured after 3 day; type: ADME, organism-based; outline: as §4
[23] = Apparent oral clearance in healthy human at 80 mg, po administered as four 20 mg immediate release tablets daily for 3 days during 10 hrs overnight fasting state measured after 3 day; type: ADME, organism-based; conditions: in vivo; outline: as §5
[24] = Apparent volume of distribution with respect to the bioavailability in healthy human at 80 mg, po administered as four 20 mg immediate release tablets daily for 3 days during 10 hrs overnight fasting state measured after 1 day; type: ADME, organism-based; conditions: in vivo, read-out: Vc/F; outline: as §5

## C[C@H]1[C@H](N2CCS(=O)(=O)CC2)O[C@@H]2O[C@@]3(C)CC[C@H]4[C@H](C)CC[C@@H]1[C@@]24OO3 [ARTEMIFONE]
Homo sapiens [1]
  Activity: Non-toxic
Homo sapiens [2]
  Activity: Non-toxic
Homo sapiens [3]
  Activity: Non-toxic
Homo sapiens [4]
  Activity: Non-toxic
Homo sapiens [5]
  Activity: Non-toxic
Homo sapiens [6]
  Activity: Non-toxic
[7]
  half-life: 1.51 h
[8]
  MRT: 0.98 h
[9]
  Tmax: 0.5 h
[10]
  MRT: 1.79 h
[11]
  half-life: 3.14 h
[12]
  half-life: 3.54 h
[13]
  CL/F: 5640 mL/min
[14]
  half-life: 2.79 h
[15]
  CL/F: 4740 mL/min
[16]
  Cmax: 96.4 ng/mL
[17]
  AUC at 10 h: 191 ng·h/mL
[18]
  Vd/F: 16.1 L/kg
Plasma [19]
  Ratio: 98.5%
Plasma [20]
  Ratio: 104%
[21]
  half-life: 2.97 h
[22]
  half-life: 3.07 h
[23]
  CL/F: 3950 mL/min
[24]
  Vd/F: 13 L/kg

Source: ChEMBL document CHEMBL1671864, “First assessment in humans of the safety, tolerability, pharmacokinetics, and ex vivo pharmacodynamic antimalarial activity of the new artemisinin derivative artemisone” (Antimicrob Agents Chemother, 2008)
